Measured values from different studies.
Each line is one published result; the experiments were not run side by side.
Organism: Staphylococcus aureus
Read-out: microbial growth

Cc1[nH]c(/C=C2\C(=O)Nc3ccccc32)c(C)c1CCC(=O)O  MIC (NCTC8325): > 30 µM
O=C(CCCN1CCC(O)(c2ccc(Cl)cc2)CC1)c1ccc(Br)cc1  MIC: > 128 µg/mL
COc1cccc(-c2nc3ccccc3[nH]2)c1  MIC (broth dilution; ATCC29213 MSSA): 256 µg/mL
CC(C)Oc1c(NC(=O)c2ccc(NC(=O)[C@H](CC(N)=O)NC(=O)c3ccc(NC(=O)c4ccc(C#N)cc4)cc3)cc2)ccc(C(=O)Nc2cccc(C(=O)O)c2)c1O  MIC (ATCC29213): 2 µg/mL
CC1(C)S[C@@H]2[C@H](NC(=O)[C@H](N)c3ccccc3)C(=O)N2[C@H]1C(=O)O  MIC (broth dilution; ATCC25923; 16 h): 0.15 µg/mL
O=C(Nc1ccc(Nc2ccccc2)cc1)Nc1ccc(Cl)c(C(F)(F)F)c1  MIC (NCTC8325; 24 h): 3 µM
COCCCNC(=N)c1ccc(NC(=O)c2ccc(C(=O)Nc3ccc(C(=N)NCCCOC)cc3)cc2)cc1  MIC: 4 µg/mL
COc1ccc(-c2nc3ccc(C)cc3[nH]2)cc1O  MIC (broth dilution; ATCC29213 MSSA): 64 µg/mL
CC1=NN(CNC(=O)c2ccccn2)C(=O)C1=NNn1c(-c2ccccc2)nc2ccccc2c1=O  MIC (broth dilution; 24 h): 52 µM
CN[C@H](CC(C)C)C(=O)N[C@H]1C(=O)N[C@@H](CC(N)=O)C(=O)N[C@H]2C(=O)N[C@H]3C(=O)N[C@H](C(=O)N[C@H](C(=O)O)c4cc(O)cc(O)c4-c4cc3ccc4O)[C@H](O)c3ccc(c(Cl)c3)Oc3cc2cc(c3O[C@@H]2O[C@H](CO)[C@@H](O)[C@H](O)[C@H]2O[C@H]2C[C@](C)(N)[C@H](O)[C@H](C)O2)Oc2ccc(cc2Cl)[C@H]1O  MIC (broth dilution; CCARM3090): 0.5 µg/mL
CC(C)/N=C(\N)c1ccc(NC(=O)c2ccc(C(=O)Nc3ccc(/C(N)=N/C(C)C)cc3)cc2)cc1  MIC: 4 µg/mL
O=C1NC(=S)S/C1=C\c1ccc(-c2ccc(N(c3ccccc3)c3ccccc3)cc2)c2ccccc12  MIC (broth dilution; ATCC25923): 500 µg/mL
CN1CCN=C1c1ccc(NC(=O)c2ccc(C(=O)Nc3ccc(C4=NCCN4C)cc3)cc2)cc1  MIC: 8 µg/mL
O=C1NC(=S)S/C1=C\c1ccc(-c2ccc(N(c3ccccc3)c3ccccc3)cc2)cc1  MIC (broth dilution; ATCC6538): 500 µg/mL
CCCCCCC#Cc1cncc(-c2nnc(SCc3ccc(Cl)cc3)n2C2CC2)c1  MIC (MRSA; drug-resistant strain): ≥ 20 µg/mL
CN(C)c1ccc(-c2ccc3cc4c(c(O)c3c2)C(=O)C2=C(O)[C@]3(O)C(=O)C(C(N)=O)=C(O)[C@@H](N(C)C)[C@@H]3C[C@@H]2C4)cc1  MIC (broth dilution; ATCC29213): 32 µg/mL
Nc1ncnc2c1c(-c1cnc3[nH]ccc3c1)nn2C1CCCC1  MIC (NCTC8325): > 30 µM
C/C=C(\C)c1cc(OC(=O)c2c(C)c(Cl)c(O)c(Cl)c2O)c(C)c(O)c1C(=O)O  MIC (broth dilution; ATCC29213): 64 µg/mL
Cc1ccc2nc(-c3ccc([N+](=O)[O-])cc3)n(Cc3ccccc3)c2c1  MIC (broth dilution; ATCC29213 MSSA): 8 µg/mL
Clc1ccccc1NCc1ccc(Oc2ccccn2)cc1  MIC: 1.6 µg/mL
CS(=O)(=O)CCNCc1ccc(-c2ccc3ncnc(Nc4ccc(OCc5cccc(F)c5)c(Cl)c4)c3c2)o1  MIC (NCTC8325): > 30 µM
CN[C@H](CC(C)C)C(=O)N[C@H]1C(=O)N[C@@H](CC(N)=O)C(=O)N[C@H]2C(=O)N[C@H]3C(=O)N[C@H](C(=O)N[C@H](C(=O)O)c4cc(O)cc(O)c4-c4cc3ccc4O)[C@H](O)c3ccc(c(Cl)c3)Oc3cc2cc(c3O[C@@H]2O[C@H](CO)[C@@H](O)[C@H](O)[C@H]2O[C@H]2C[C@](C)(N)[C@H](O)[C@H](C)O2)Oc2ccc(cc2Cl)[C@H]1O  MIC (broth dilution; ATCC6538): 0.49 µg/mL
Cc1ccc2nc(-c3cc(Br)ccc3O)[nH]c2c1  MIC (broth dilution; ATCC29213 MSSA): 64 µg/mL
Cn1cc(C2=C(c3ccc(Cl)cc3Cl)C(=O)NC2=O)c2ccccc21  MIC (NCTC8325): > 30 µM
Cc1ccc2nc(-c3ccc([N+](=O)[O-])cc3)n(Cc3ccc(Cl)cc3)c2c1  MIC (broth dilution; ATCC29213 MSSA): 8 µg/mL
COc1cccc(OC)c1C(=O)N[C@@H]1C(=O)N2[C@@H]1SC(C)(C)[C@@H]2C(=O)O  MIC (147; clinical isolate): 6.25 µM
O=C(Nc1ccc(F)c(F)c1)c1cc(Cl)ccc1O  MIC (broth dilution; ATCC29213): 0.44 µg/mL
O=C(CCc1ccc(O)c(O)c1)NCCCCCCCC[P+](c1ccccc1)(c1ccccc1)c1ccccc1.[Br-]  MIC (broth dilution; ATCC43300 MRSA; 18 h): > 32 µg/mL
CCOc1ccc(-c2nc3ccccc3[nH]2)cc1  MIC (broth dilution; ATCC29213 MSSA): 256 µg/mL
Cn1c(Nc2ccc(C(F)(F)F)cc2)nc2cc(Oc3ccnc(-c4ncc(C(F)(F)F)[nH]4)c3)ccc21  MIC (NCTC8325): 30 µM
Clc1ccc(-c2nc3ccccc3n2Cc2ccccc2)cc1Cl  MIC (broth dilution; ATCC29213 MSSA): 8 µg/mL
CC1=NN(CNc2ccc(O)cc2)C(=O)C1=NNn1c(-c2ccccc2)nc2ccccc2c1=O  MIC (broth dilution; 24 h): 53.5 µM
Cc1cccc(NCc2ccc(Oc3ccccn3)cc2)c1  MIC: > 6.2 µg/mL
CC(=O)Nc1ccc(C(=O)Nc2ccc(C(=O)N[C@@H](CC(N)=O)C(=O)Nc3ccc(C(=O)Nc4ccc(C(=O)Nc5ccc(C(=O)O)cc5)c(O)c4OC(C)C)cc3)cc2)cc1  MIC (ATCC29213): 64 µg/mL
Cc1ccc(C)n1-c1ccc(-c2nnco2)cc1  MIC (broth dilution; ATCC11632; 18 h): 2 µg/mL
CCCCCCCCCCCC(=O)Oc1c(C)c(O)c(C(=O)/C=C/c2ccccc2)c(OC)c1C  MIC (broth dilution; ATCC25923): 5000 µg/mL
O=C(O)CN1C(=O)/C(=C/c2ccc(-c3ccc(N(c4ccccc4)c4ccccc4)cc3)c3ccccc23)NC1=S  MIC (broth dilution; ATCC25923): > 1000 µg/mL
CC(C)Oc1c(NC(=O)c2ccc(NC(=O)[C@H](CC(N)=O)NC(=O)c3ccc(NC(=O)c4cccc([N+](=O)[O-])c4)cc3)cc2)ccc(C(=O)Nc2ccc(C(=O)O)cc2)c1O  MIC (ATCC29213): > 64 µg/mL
C=C(C/C=C(\C)CCC=C(C)C)CCC(C)(C)/C=C/CC/C(C)=C\CO[C@H](COP(=O)(O)O[C@H]1O[C@H](C(N)=O)[C@@](C)(O)[C@H](OC(N)=O)[C@H]1O[C@@H]1O[C@H](CO[C@@H]2O[C@H](CO)[C@@H](O)[C@H](O)[C@H]2O)[C@@H](O[C@@H]2O[C@H](C)[C@@H](O[C@@H]3O[C@H](C(=O)NC4=C(O)CCC4=O)[C@H](O)[C@H](O)[C@H]3O)[C@H](O)[C@H]2NC(C)=O)[C@H](O)[C@H]1NC(C)=O)C(=O)O  MIC (broth dilution; 18 h): < 0.75 µg/mL
CC(=O)NC[C@H]1CN(c2ccc(N3CCOCC3)c(F)c2)C(=O)O1  MIC (broth dilution; MRSA NRS119; drug-resistant strain): 32 µM
Cc1cc(Cl)cc2sc(N(CCCn3ccnc3)C(=O)c3ccco3)nc12  MIC (ATCC25923): 2.6 µM
C/C=C(\C)c1cc(O)c(C)c(OC(=O)c2c(C)c(Cl)c(O)c(Cl)c2O)c1  MIC (broth dilution; CCARM3090): 4 µg/mL
C[n+]1c(/C=C/c2c[nH]c3ccccc23)cc(/C=C2\Sc3ccccc3N2CCCN2CCCC2)c2ccccc21.[I-]  MIC (broth dilution; ATCCBAA44): 4 µg/mL
CNc1cccc2cc(C(=O)Nc3ccc(C(=O)O)cc3)c(=O)[nH]c12  MIC (ATCC29213): 16 µg/mL
CC1(C)S[C@@H]2[C@H](NC(=O)[C@H](N)c3ccccc3)C(=O)N2[C@H]1C(=O)O  MIC (broth dilution; MRSA): 32 µg/mL
CC(C)Oc1c(NC(=O)c2ccc(NC(=O)[C@H](CC(N)=O)NC(=O)c3ccc(NC(=O)c4ccc(C#N)cc4)cc3)cc2)ccc(C(=O)Nc2ccc(C(=O)O)cc2)c1O  MIC (ATCC29213): 0.25 µg/mL
CN(C)c1ccc(-c2nc3ncc(Cl)c(N4CCN(CC(=O)Nc5nccs5)CC4)c3[nH]2)cc1  MIC (NCTC8325): > 30 µM
C/C=C(\C)c1cc(O)c(C)c(OC(=O)c2c(C)cc(O)c(Cl)c2O)c1  MIC (broth dilution; 16339): 16 µg/mL
Cc1cc(C#N)ccc1C(=O)Nc1ccc(C(=O)N[C@@H](CC(N)=O)C(=O)Nc2ccc(C(=O)Nc3ccc(C(=O)Nc4ccc(C(=O)O)cc4)c(O)c3OC(C)C)cc2)cc1  MIC (ATCC29213): 64 µg/mL
C/C=C(\C)c1cc(OC(=O)c2c(O)c(C)c(O)c(Cl)c2/C(C)=C/C)c(C)c(O)c1C(=O)O  MIC (broth dilution; 16162): 32 µg/mL
CC(C)Oc1c(NC(=O)c2ccc(NC(=O)[C@H](CC(N)=O)NC(=O)c3ccc(NC(=O)C(C)Oc4ccccc4)cc3)cc2)ccc(C(=O)Nc2ccc(C(=O)O)cc2)c1O (stereo partly shown)  MIC (ATCC29213): > 64 µg/mL
Clc1ccc(-c2nc3ccccc3[nH]2)cc1  MIC (broth dilution; ATCC29213 MSSA): 64 µg/mL
C=CCOc1c(C)c(O)c(C(=O)/C=C/c2ccccc2)c(OC)c1C  MIC (broth dilution; ATCC25923): > 5000 µg/mL
CC1(C)S[C@@H]2[C@H](NC(=O)[C@H](N)c3ccccc3)C(=O)N2[C@H]1C(=O)O  MIC (broth dilution): 0.02 µg/mL
O=C(Cc1ccc(O)c(O)c1)NCCCCCCCC[P+](c1ccccc1)(c1ccccc1)c1ccccc1.[Br-]  MIC (broth dilution; ATCC43300 MRSA; 18 h): > 32 µg/mL
O=C1NC(=S)N/C1=C\c1c2ccccc2c(-c2ccc(N(c3ccccc3)c3ccccc3)cc2)c2ccccc12  MIC (broth dilution; ATCC43300): > 1000 µg/mL
COc1ccc(-c2ccc3c(N4CCOCC4)nc(N4C[C@@H](C)O[C@@H](C)C4)nc3n2)cc1CO  MIC (NCTC8325): > 30 µM
CC[C@H]1OC(=O)[C@H](C)[C@@H](O[C@H]2C[C@@](C)(OC)[C@@H](O)[C@H](C)O2)[C@H](C)[C@@H](O[C@@H]2O[C@H](C)C[C@H](N(C)C)[C@H]2O)[C@](C)(O)C[C@@H](C)C(=O)[C@H](C)[C@@H](O)[C@]1(C)O  MIC (129; clinical isolate): > 100 µM
